Measured values: PMC4390023 (The British journal of nutrition, 2013)
“Also recorded” adds a separate entry of the source.

How the values were obtained:
[1] = Study 3 retinol and α-retinol in liver, kidney and serum after the final dose; type: in vivo, rat; conditions: for Liver αR: 3.5 µmol/day for 21 days, n 5
[2] = given intraperitoneally; cited from earlier work
[3] = Study 3 toxicity study: serum chemistry panel and liver histology; type: in vivo, rat; conditions: 3.5 µmol/d for 21 d; for Hepatotoxicity: rats killed 1, 8 and 15 d after the last dose
[4] = high doses given to dams; not to the extent of retinoic acid alone; cited from earlier work
RARβ = conditions: cited from earlier work
RARγ = conditions: cited from earlier work
RARα = conditions: cited from earlier work
Study 1 growth assay = type: in vivo, rat; conditions: for Area-under-the growth curve, difference from control / Bioactivity from area-under-the growth curve, % of retinol / Bioactivity from final body weight, % of retinol / Final body weight / Area-under-the growth curve: rats, 50 nmol/d for 5 weeks; for Bioactivity from area-under-the growth curve, % of retinol: control subtracted, relative to retinol group; for Bioactivity from final body weight, % of retinol: difference from control relative to retinol group; for Final body weight / Area-under-the growth curve: mean, n 10; for Area-under-the growth curve: trapezoidal; for Bioactivity compared with retinol: from body weights and area-under-the-response curves, equimolar 50 nmol/d
Method in brief: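 Weanling (21-d) male Sprague Dawley rats (n 40) were fed a vitamin A-deficient diet and weighed daily. At week 9 they were split into four weight-matched groups (n 10) and given 50 nmol/d oral retinoid acetate in 100 µl cottonseed oil, or vehicle alone. Rats were killed 5 weeks after dosing began. Body-weight AUC was by trapezoidal approximation, and bioactivity from ending weights versus the retinol group. ANOVA; means (SD).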

[5] = Study 1 tissue and serum ROH, αR and DR by HPLC; type: in vivo, rat; conditions: for Lung ROH concentration / Spleen ROH concentration: rats, 50 nmol/d oral, 5 weeks, mean, n 10
[6] = Study 2 interaction study: graded αR with 70 nmol ROH/d, serum and liver; type: in vivo, rat; conditions: for Liver αR / Total dose liver retention: 3 weeks
Method in brief: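 Each received oral daily 70 nmol reference retinoid plus 0, 17.5, 35 or 70 nmol test retinoid (as acetate) in 100 µl cottonseed oil. Rats were killed after 3 weeks. Serum and saponified liver were run on isocratic C18 HPLC-UV in acetonitrile:water 87.5:12.5 with 10 mM ammonium acetate. ANOVA; means (SD).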

[7] = in vitro and in vivo models; cited from earlier work
[8] = cited from earlier work; for Estimates of bioactivity in rats, that of ROH: ref estimates of the 1950's
apo-RBP = conditions: cited from earlier work
[9] = rats maintained on DR; cited from earlier work
retinol transporter = conditions: cited from earlier work

CC(=O)OC/C=C(C)/C=C/C=C(C)/C=C/C1C(C)=CCCC1(C)C (stereo not drawn) [α-retinyl acetate]
Liver αR ([1]; day 1 after final dose): 2300 nmol/g
Liver αR ([1]; day 8 after final dose): 1750 nmol/g
Liver αR ([1]; day 15 after final dose): 1770 nmol/g
Growth of hamsters [2]: sustains growth of hamsters
Hepatotoxicity [3]: No hepatic toxicity was observed; also recorded: No hepatotoxicity was noted

CC(=O)OC/C=C(C)/C=C/C=C(C)/C=C/C1=C(C)C=CCC1(C)C [3,4-didehydroretinyl acetate]
Terata in fetuses [4]: caused terata in fetuses

CC1=C(/C=C/C(C)=C/C=C/C(C)=C/C(=O)O)C(C)(C)CC=C1 [3,4-Didehydroretinoic acid]
Affinity for RARβ (RARβ): same affinity as retinoic acid
Affinity for RARγ (RARγ): same affinity as retinoic acid
Affinity for RARα (RARα): same affinity as retinoic acid

CC1=C(/C=C/C(C)=C/C=C/C(C)=C/CO)C(C)(C)CCC1 [Retinol, retinol, reference compound]
Area-under-the growth curve, difference from control (Study 1 growth assay): 787
Bioactivity from area-under-the growth curve, % of retinol (Study 1 growth assay): 100%
Bioactivity from final body weight, % of retinol (Study 1 growth assay): 100%
Final body weight (Study 1 growth assay): 546 g
Area-under-the growth curve (Study 1 growth assay): 1654 g·days
Kidney ROH relative to liver ROH ([5]; study 1): 7 times
Liver reserves, times less than deficiency cut-off (<70 nmol ROH/g liver) ([5]; study 1, ROH group): 14 times

CC1=CCCC(C)(C)C1/C=C/C(C)=C/C=C/C(C)=C/CO (stereo not drawn) [α-Retinol, α-retinol]
α-Retinyl esters circulating in the blood, share of total retinol ([1]; at αR concentrations >1.7 µmol/g liver): > 10%
Growth rate relative to ROH (Study 1 growth assay; classic growth assay, 50 nmol/d): about 50%
Bioactivity compared with retinol (Study 1 growth assay): 40–50%
Area-under-the growth curve, difference from control (Study 1 growth assay): 298
Final body weight (Study 1 growth assay): 508 g
Area-under-the growth curve (Study 1 growth assay): 1165 g·days
Liver αR ([6]; 17.5 nmol αR/d + 70 nmol ROH/d): 262 (SD 34) nmol/liver
Total dose liver retention ([6]; 17.5 nmol αR/d + 70 nmol ROH/d): 71.3%
Liver αR ([6]; 35 nmol αR/d + 70 nmol ROH/d): 449 (SD 23) nmol/liver
Total dose liver retention ([6]; 35 nmol αR/d + 70 nmol ROH/d): 61.1%
Liver αR ([6]; 70 nmol αR/d + 70 nmol ROH/d): 893 (SD 138) nmol/liver
Total dose liver retention ([6]; 70 nmol αR/d + 70 nmol ROH/d): 60.7%
Serum αR ([6]; study 2, 17.5-70 nmol αR/d + 70 nmol ROH/d): undetectable
Cumulative αR doses recovered in the liver ([6]; study 2, with 70 nmol ROH/d): 61–71%
Induction of signs of hypervitaminosis A [7]: very effective at inducing signs of hypervitaminosis A
Lung ROH concentration [5]: not detected
Spleen ROH concentration [5]: not detected
Cumulative αR doses recovered in the liver ([5]; study 1, ROH not made available): 0.3%
Serum ROH concentration ([5]; study 1, rats fed 50 nmol/d): ≤ 0.10 µmol/L
Activity relative to retinol (ROH), growth-promoting activity in rats [8]: 2.1%
Bioactivity [8]: 2.6%
Biopotency versus US Pharmacopeia Vitamin A Reference Standard ([8]; rat growth and liver storage bioassays): approximately 2%
Estimates of bioactivity in rats, that of ROH [8]: 2%
Biopotency of all-trans-retinyl acetate ([8]; ref previous reports): 2%
Binding in vitro with apo-RBP (apo-RBP): failed to bind
Toxicity compared with control rats [3]: No toxicity was evident
Hepatotoxicity [3]: no hepatotoxicity occurred
Stellate cell hypertrophy ([3]; liver sections, hematoxylin and eosin): No stellate cell hypertrophy was detected

CC(=O)OC/C=C(C)/C=C/C=C(C)/C=C/C1=C(C)CCCC1(C)C [retinyl acetate, reference compound]
Terata in fetuses [4]: caused terata in fetuses

CC1=C(/C=C/C(C)=C/C=C/C(C)=C/CO)C(C)(C)CC=C1 [3,4-Didehydroretinol, 3,4-didehydroretinol]
Bioactivity compared with retinol (Study 1 growth assay): 120–130%
Area-under-the growth curve, difference from control (Study 1 growth assay): 1000
Bioactivity from area-under-the growth curve, % of retinol (Study 1 growth assay): 127%
Bioactivity from final body weight, % of retinol (Study 1 growth assay): 119%
Final body weight (Study 1 growth assay): 560 g
Area-under-the growth curve (Study 1 growth assay): 1867 g·days
Retina integrity [9]: normal retina integrity
Lung ROH concentration [5]: not detected
Spleen ROH concentration [5]: not detected
Serum DR in DR-dosed rats, times less than serum ROH in ROH-dosed rats ([5]; study 1): 2.6 times
Biological activity compared with ROH [8]: 40%
Estimates of bioactivity in rats, that of ROH [8]: 40%
Rate of carriage by the retinol transporter from the intestine (retinol transporter): at the same rate as ROH
